The values that follow come from article PMC9200134 (Chemical Science, 2022).

SMILES strings stand for the structures.

The subject of data set [1] is wild type zebrafish embryos. The settings on record: intravenous or retro-orbital injection, embryo type not stated; cited from earlier work.
The conditions of data set [2]: reference value, aerated CD3OD; cited from earlier work.
Data set [3] relates to lung (A549) cancer cell line. Put plainly: SRB cytotoxicity assay in 2D monolayers, dark vs green light. It is filed as cell-based, human. The conditions noted are these: read-out: EC50 (cell growth inhibition); A549 2D, dark (0 J cm^−2). The procedure, abridged:
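Cells were given test compound for 24 h. They were then irradiated (520 nm, 15 min, 21 mW cm−2, 19 J cm−2) or kept dark, and incubated a further 48 h. Cells were fixed in 10% TCA for 48 h at 4 °C and stained with 0.6% SRB. Absorbance was averaged over triplicate wells and viability taken relative to untreated wells. There were three biological replicates from different passages.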

For data set [4] the following is noted: at 3.3 μM; cited from earlier work.

As to `Cc1ccnc(-c2cc(C)ccn2)c1.Cc1ccnc(-c2cc(C)ccn2)c1.[Cl-].[Cl-].[Ru+2].c1csc(-c2ccc(-c3ccc(-c4nc5c6cccnc6c6ncccc6c5[nH]4)s3)s2)c1` [TLD-1433], the “MTD in zebrafish embryo” value in data set [1] is on record as 4.6 mM. As for `[Ru+2].c1ccc(-c2ccccn2)nc1.c1ccc(-c2ccccn2)nc1.c1ccc(-c2ccccn2)nc1` [[Ru(bpy)3]^2+], in data set [2], the “1O2 generation quantum yield Φ^refΔ” value is listed as 0.73. As to `N.N.[Cl][Pt][Cl]` [Cisplatin], the concentration giving a half-maximal response (EC50) (as a rule, the midpoint of the concentration-response curve) in data set [3] was 3000 nM. In addition, in data set [4], the “Platinum content in the nucleus” value is 0.6 ng Pt/10^6 cells.
